Common to all, as to format: cell-based
A short description of data set [1]: Cellular cytotoxicity, ATP-dependent luminescence assay. Summed up: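 Cytotoxicity measured by ATP-dependent luminescence, with CC50 derived. Values are from three independent experiments (n = 3), and standard deviations are reported.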
In data set [2] the test system is WT HIV-1. Kind of data set: Single-round infectivity assay, WT RT vector. The settings on record: for EC50: Human immunodeficiency virus 1, read-out: EC50 WT; for TI (therapeutic index): calculated from CC50 and WT EC50. Summed up:
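Single-round infection with an HIV-1-based vector (pNLNgoMIVR-ΔENV.LUC, Env-deleted, luciferase-carrying) with wild-type RT, used to derive EC50. Therapeutic index is calculated from CC50 (ATP-dependent luminescence assay) and wild-type EC50. Three independent experiments (n = 3), with standard deviations.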

Data set [3] concerns HIV-1 NNRTI-resistant mutant L100I. Description: Single-round infectivity assay, L100I. The settings on record: Human immunodeficiency virus 1, read-out: EC50 L100I. In outline: (§1)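 Single-round infection with the HIV-1-based vector pNLNgoMIVR-ΔENV.LUC (Env-deleted, luciferase-carrying) bearing the indicated RT mutation(s), used to derive EC50. The mutant vectors are previously described constructs.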

For data set [4], the system named is HIV-1 NNRTI-resistant mutant K103N. Kind of data set: Single-round infectivity assay, K103N. The settings on record: Human immunodeficiency virus 1, read-out: EC50 K103N. Summed up: as §1
Data set [5] relates to HIV-1 NNRTI-resistant mutant E138K. Kind of data set: Single-round infectivity assay, E138K. The settings on record: Human immunodeficiency virus 1, read-out: EC50 E138K. In outline:
as §1

For data set [6], the system named is HIV-1 NNRTI-resistant mutant Y181C. Kind of data set: Single-round infectivity assay, Y181C. The settings on record: Human immunodeficiency virus 1, read-out: EC50 Y181C. Summed up: as §1
For data set [7], the system named is HIV-1 NNRTI-resistant mutant Y188L. Description: Single-round infectivity assay, Y188L. The settings on record: Human immunodeficiency virus 1, read-out: EC50 Y188L. In outline:
as §1

Data set [8] concerns HIV-1 NNRTI-resistant mutant H221Y. Description: Single-round infectivity assay, H221Y. The settings on record: Human immunodeficiency virus 1, read-out: EC50 H221Y. In outline:
as §1

The subject of data set [9] is HIV-1 NNRTI-resistant mutant K103N/Y181C. Kind of data set: Single-round infectivity assay, K103N/Y181C. The settings on record: Human immunodeficiency virus 1, read-out: EC50 K103N/Y181C. In outline: as §1
For data set [10], the system named is HIV-1 NNRTI-resistant mutant K101P. Kind of data set: Single-round infectivity assay, K101P. The settings on record: read-out: EC50 K101P; single-round infection, n = 3. In outline: as §1
Data set [11] has as its system HIV-1 NNRTI-resistant mutant M230L. Kind of data set: Single-round infectivity assay, M230L. The settings on record: Human immunodeficiency virus 1, read-out: EC50 M230L. Summed up:
as §1

In data set [12] the test system is HIV-1 NNRTI-resistant mutant L100I/K103N. Kind of data set: Single-round infectivity assay, L100I/K103N. The settings on record: Human immunodeficiency virus 1, read-out: EC50 L100I/K103N. In outline: as §1
The test system of data set [13] is HIV-1 NNRTI-resistant mutant K103N/P225H. Kind of data set: Single-round infectivity assay, K103N/P225H. The settings on record: Human immunodeficiency virus 1, read-out: EC50 K103N/P225H. In outline:
as §1

Data set [14] deals with HIV-1 NNRTI-resistant mutant V106A/G190A/F227L. Kind of data set: Single-round infectivity assay, V106A/G190A/F227L. The settings on record: Human immunodeficiency virus 1, read-out: EC50 V106A/G190A/F227L. Summed up:
as §1

For data set [15], the system named is HIV-1 DOR-resistant mutant V106A/F227L. Description: Single-round infectivity assay, V106A/F227L. The settings on record: read-out: EC50 V106A/F227L; single-round infection, n = 3. Summed up: as §1
The subject of data set [16] is HIV-1 DOR-resistant mutant V106A/L234I. Description: Single-round infectivity assay, V106A/L234I. The settings on record: read-out: EC50 V106A/L234I; single-round infection, n = 3. Summed up: as §1
Data set [17] relates to HIV-1 DOR-resistant mutant V106A/F227L/L234I. Kind of data set: Single-round infectivity assay, V106A/F227L/L234I. The settings on record: read-out: EC50 V106A/F227L/L234I; single-round infection, n = 3. In outline: as §1
The test system of data set [18] is HIV-1 RT-resistant mutant K101E. Description: Single-round infectivity assay, K101E. The settings on record: Human immunodeficiency virus 1, read-out: EC50 K101E. In outline: as §1
Data set [19] concerns HIV-1 NNRTI-resistant mutant G190A. Kind of data set: Single-round infectivity assay, G190A. The settings on record: read-out: EC50 G190A; single-round infection, n = 3. In outline: as §1
Data set [20] has as its system HIV-1 NNRTI-resistant mutant G190S. Description: Single-round infectivity assay, G190S. The settings on record: read-out: EC50 G190S; single-round infection, n = 3. In outline: as §1
Data set [21] relates to HIV-1 NNRTI-resistant mutant P236L. Description: Single-round infectivity assay, P236L. The settings on record: read-out: EC50 P236L; single-round infection, n = 3. In outline:
as §1

The subject of data set [22] is HIV-1 DOR-resistant mutant L234I. Description: Single-round infectivity assay, L234I. The settings on record: read-out: EC50 L234I; single-round infection, n = 3. In outline: as §1
Data set [23] has as its system HIV-1 RT-resistant mutant E40K. Kind of data set: Single-round infectivity assay, E40K. The settings on record: read-out: EC50 E40K; single-round infection, n = 3. Summed up: as §1
The test system of data set [24] is HIV-1 RT-resistant mutant D67E. Description: Single-round infectivity assay, D67E. The settings on record: read-out: EC50 D67E; single-round infection, n = 3. In outline:
as §1

Data set [25] deals with HIV-1 RT-resistant mutant M184V. Kind of data set: Single-round infectivity assay, M184V. The settings on record: read-out: EC50 M184V; single-round infection, n = 3. In outline: as §1
Data set [26] deals with HIV-1 RT-resistant mutant K101E/M184I. Kind of data set: Single-round infectivity assay, K101E/M184I. The settings on record: read-out: EC50 K101E/M184I; single-round infection, n = 3. Summed up:
as §1

Data set [27] concerns HIV-1 RT-resistant mutant K101E/M184V. Kind of data set: Single-round infectivity assay, K101E/M184V. The settings on record: read-out: EC50 K101E/M184V; single-round infection, n = 3. In outline: as §1

The structures appear in SMILES notation.

Turning to `Cc1cc(/C=C/C#N)cc(C)c1Nc1nc(Nc2ccc(/C=C/C#N)cc2)ncc1N` [Compound 12, (E)‐3‐(4‐((5‐amino‐2‐((4‐((E)‐2‐cyanovinyl)phenyl)amino)pyrimidin‐4‐yl)amino)‐3,5‐dimethylphenyl)acrylonitrile], the CC50 in [1] amounted to 32200 ± 1500 nM. Further, the EC50 in [2] came to 1.2 ± 0.2 nM; in [3] it was 1.8 ± 0.2 nM; in [4] it was 1.6 ± 0.2 nM; in [5], 6.5 ± 0.9 nM; in [6], 5.3 ± 0.8 nM; in data set [7] it was 44 ± 2.6 nM. The EC50 was found to be 1.6 ± 0.1 nM in data set [8]; 22.4 ± 1.1 nM in data set [9]; 126 ± 29.4 nM in [10]; 16.9 ± 1.2 nM in data set [11]; 16.1 ± 0.2 nM in data set [12]; 1.6 ± 0.2 nM in data set [13]. Further, the EC50 came out at 2.5 ± 0.5 nM in data set [14]; 2 ± 0.1 nM in [15]; 1.4 ± 0.5 nM in data set [16]; 1.3 ± 0.1 nM in data set [17]; 3.4 ± 0.1 nM in data set [18]. Besides, the “TI (therapeutic index)” value in data set [2] is >25,000.
`Cc1cc(/C=C/C#N)cc(C)c1-n1cnc2cnc(Nc3ccc4cc(C#N)ccc4c3)nc21` [Compound 10, (E)‐6‐((9‐(4‐(2‐cyanovinyl)‐2,6‐dimethylphenyl)‐9H‐purin‐2‐yl)amino)‐2‐naphthonitrile]: the CC50 in data set [1] was found to be 10800 ± 1200 nM. Further, the EC50 is 2.3 ± 0.2 nM in data set [2]; 24.2 ± 6.1 nM in data set [3]; 24.5 ± 4.9 nM in data set [4]; 32.7 ± 4.4 nM in data set [5]; 47.7 ± 7.8 nM in [6]; 180 ± 14.7 nM in data set [7]. The EC50 in data set [8] was determined as 3.4 ± 0.3 nM; in [9] it was 468 ± 88.8 nM; in data set [19] it was 1.6 ± 0.3 nM; in data set [20], 2.1 ± 0.1 nM; in data set [11], 33.8 ± 2.7 nM; in data set [21] it was 1.6 ± 0.1 nM. Besides, the EC50 in data set [12] worked out at 386 ± 19.9 nM; in data set [13], 103 ± 8.1 nM; in data set [14], 7 ± 0.5 nM; in data set [22] it was 2.3 ± 0.2 nM; in data set [23], 4.2 ± 0.7 nM; in data set [24] it was 10 ± 1.9 nM. Besides, the EC50 is 13.4 ± 1 nM in data set [18], 3.1 ± 0.4 nM in data set [25], 14 ± 0.1 nM in data set [26] and 4.7 ± 0.8 nM in [27]. For the same compound, the “TI (therapeutic index)” value in data set [2] is given as 4,696.

Values taken from paper PMC7821153 (Chemical Biology & Drug Design, 2020).
